Test results from ChEMBL document CHEMBL3352196, “Synthesis, structural characterization and effect on human granulocyte intracellular cAMP levels of abscisic acid analogs” (Bioorg Med Chem, 2015).
The source made the active and inactive calls. No cut-off for these calls is given here.

Legend:
[1] = organism: Homo sapiens; experiment: Inhibition of 1 uM ABA-induced Increase in intracellular cAMP level in human granulocytes at 50 uM incubated for 1 min at 25 degC; type: functional, cell-based
In short: (§1)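 Cells were rested overnight, then resuspended at 1.5 × 10⁷/ml in HBSS containing Ca and Mg. After a 5 min preincubation at 25 °C with Ro-20-1724 (PDE inhibitor), aliquots received ABA with or without analog for 1 min at 25 °C; untreated cells were the control. Cold perchloric acid ended the reaction; lysate was spun, neutralized with K2CO3 to pH 7.5, and cleared of KClO4. cAMP was measured by [³H]-cAMP radioimmunoassay and given as increase over control.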

[2] = organism: Homo sapiens; experiment: Increase in intracellular cAMP level in human granulocytes at 1 to 50 uM incubated for 1 min at 25 degC; type: functional, cell-based
In short: (§2)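 Human granulocytes were rested overnight after purification, pelleted at 200×g for 5 min, and resuspended at 1.5 × 10⁷/ml in HBSS with Ca and Mg. Cells were preincubated 5 min at 25 °C with the PDE inhibitor Ro-20-1724, then given analog alone for 1 min at 25 °C. Perchloric acid at 4 °C stopped the reaction, and supernatant was neutralized to pH 7.5 with K2CO3. cAMP was read by [³H]-cAMP competitive radioimmunoassay and reported relative to untreated cells.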

[3] = biological target: T1, LanC-like protein 2 (Homo sapiens, UniProt Q9NS86); experiment: Inhibition of ABA binding to LANCL2 (unknown origin)
T1 sequence (Q9NS86 whole entry): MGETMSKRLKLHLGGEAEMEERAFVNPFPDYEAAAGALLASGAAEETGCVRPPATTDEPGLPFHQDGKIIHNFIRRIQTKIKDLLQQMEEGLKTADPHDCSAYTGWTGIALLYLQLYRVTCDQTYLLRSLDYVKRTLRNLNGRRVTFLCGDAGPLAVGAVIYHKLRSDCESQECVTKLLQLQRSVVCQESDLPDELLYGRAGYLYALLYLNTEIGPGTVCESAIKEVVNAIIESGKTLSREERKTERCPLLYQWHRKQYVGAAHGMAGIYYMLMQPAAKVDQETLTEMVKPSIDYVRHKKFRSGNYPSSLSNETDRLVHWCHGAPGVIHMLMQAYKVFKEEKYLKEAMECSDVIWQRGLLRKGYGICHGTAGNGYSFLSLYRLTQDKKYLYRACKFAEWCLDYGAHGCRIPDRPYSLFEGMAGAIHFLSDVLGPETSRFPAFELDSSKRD

[4] = Inhibition of 1 uM ABA-induced Increase in intracellular cAMP level in human granulocytes incubated for 1 min at 25 degC; type: functional, cell-based; in short: as §1
[5] = organism: Homo sapiens; experiment: Increase in intracellular cAMP level in human granulocytes at 1 to 10 uM incubated for 1 min at 25 degC; type: functional, cell-based; in short: as §2
[6] = organism: Homo sapiens; experiment: Increase in intracellular cAMP level in human granulocytes at 50 uM incubated for 1 min at 25 degC; type: functional, cell-based; in short: as §2
[7] = organism: Homo sapiens; experiment: (§3) Increase in intracellular cAMP level in human granulocytes at 1 uM incubated for 1 min at 25 degC; type: functional; in short: as §2
[8] = organism: Homo sapiens; experiment: Potentiation of 1 uM ABA-induced Increase in intracellular cAMP level in human granulocytes at 50 uM incubated for 1 min at 25 degC; type: functional, cell-based; in short: as §1
[9] = organism: Homo sapiens; experiment: Inhibition of 1 uM ABA-induced Increase in intracellular cAMP level in human granulocytes at 1 to 10 uM incubated for 1 min at 25 degC; type: functional, cell-based; in short: as §1
[10] = as §3; type: functional; in short: as §2

Structure (SMILES): COC(=O)/C=C(C)\C=C\c1c(C)cc(OC(C)=O)c(C)c1C
- inhibition [1]: inactive
- Activity [2]: inactive

Structure (SMILES): CC(=C/C(=O)O)/C=C/C1(O)C(C)(C)CC(=O)C2OC21C (racemic)
- IC50 [3]: 6.56 nM
- IC50 [4]: 0.7 nM
- inhibition [1]: Active

Structure (SMILES): CC(=O)/C=C/C12OC1(C)CCCC2(C)C (racemic)
- Activity [5]: inactive
- Activity [6]: Active
- inhibition [1]: inactive

Structure (SMILES): CC(=O)OC1C=C(C)C(O)(/C=C/C(C)=C\C(=O)O)C(C)(C)C1 (racemic)
- Activity [2]: Active

Structure (SMILES): CC1=CC(=O)CC(C)(C)C1(O)/C=C/C(C)=C\C(=O)Nc1ccc(N)cc1 (racemic)
- inhibition [1]: inactive
- Activity [2]: inactive

Structure (SMILES): CC1=CC(=O)CC(C)(C)C1(O)/C=C/C(C)=C\C(=O)Nc1ccccc1 (racemic)
- Activity [7]: Active
- Activity [2]: Active

Structure (SMILES): CC1=CC(=O)CC(C)(C)C1(O)/C=C/C(C)=C\C(=O)OC(C)(C)C (racemic)
- Activity [8]: inactive
- Activity [2]: Active

Structure (SMILES): CC1=CC(=O)CC(C)(C)C1(O)/C=C/C(C)=C\C(=O)OCC(=O)OC(C)(C)C (racemic)
- Activity [5]: Active
- Activity [7]: Active

Structure (SMILES): CC1=CC(=O)CC(C)(C)C1(O)/C=C/C(C)=C\C(=O)OCC(=O)OCC(=O)O (racemic)
- Activity [6]: inactive
- inhibition [9]: inactive
- inhibition [1]: Active

Structure (SMILES): CC1=CC(=O)CC(C)(C)C1(O)/C=C/C(C)=C\CO (racemic)
- Activity [2]: Active

Structure (SMILES): CC1=CC(=O)O/C1=C\C1(O)C(C)=CC(=O)CC1(C)C (racemic)
- Activity [2]: Active

Structure (SMILES): CC1=CC(O)CC(C)(C)C1(O)/C=C/C(C)=C\C(=O)O (racemic)
- Activity [2]: Active

Structure (SMILES): CC1=CC(O)CC(C)(C)C1(O)/C=C/C(C)=C\C(=O)OCC(=O)OC(C)(C)C (racemic)
- inhibition [1]: inactive
- Activity [2]: inactive

Structure (SMILES): CC1=CC(O)CC(C)(C)C1(O)/C=C/C(C)=C\CO (racemic)
- Activity [2]: Active

Structure (SMILES): CCN(CC)C(=O)/C=C(C)\C=C\C1(O)C(C)=CC(=O)CC1(C)C (racemic)
- Activity [2]: Active

Structure (SMILES): COC(=O)/C=C(C)\C=C\C1(O)C(C)=CC(=O)CC1(C)C (racemic)
- Activity [8]: Active
- Activity [2]: Active

Structure (SMILES): COC(=O)/C=C(C)\C=C\C1(O)C(C)=CC(O)CC1(C)C (racemic)
- inhibition [1]: inactive
- Activity [2]: inactive

Structure (SMILES): COc1ccc(NC(=O)/C=C(C)\C=C\C2(O)C(C)=CC(=O)CC2(C)C)cc1 (racemic)
- Activity [7]: Active
- Activity [2]: Active

Structure (SMILES): CC1=CC(=O)CC(C)(C)[C@@]1(O)/C=C/C(C)=C\C(=O)O (racemic) [(+)-ABSCISIC ACID]
- Activity [10]: 35%
